# Measles CPE: protection of cells from measles virus. 1.5% of 140,000 active. protection (pct of control), % at 4 µM. Measles virus-infected cells, CPE protection, absorbance; in the data active means protection mostly above about 24%, no sharp cut-off; inactive means mostly below about 26%
# RAM inhibit: blocks the yeast RAM network; S. cerevisiae dse1pr::URA3 reporter, 5-FOA growth OD615, 2 d; analog-sensitive cbk1-as2 kinase mutant strain; inhibition, % at 50 µM; 1.8% of 190,000 active;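 active means inhibition above a set limit, 3 SD over mean compound inhibition, cut at about 8.4% in these data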;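 further: 0% = DMSO-only wells with no growth and 100% = 10 µM 1-NA-PP1 full growth; inhibition rescues growth on 5-FOA so higher OD means more RAM inhibition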
# Yeast life ext: yeast lifespan extension. S. cerevisiae growth with nicotinamide, OD615; deaD strain in restrictive glucose medium. inhibition of the nicotinamide effect, % at 10 µM. 0.68% of 130,000 active. AID 775;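 active means inhibition above a set limit, placed 3 SD over the median of all compounds, cut at about 26% in these data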;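 further: 0% = nicotinamide-treated wells and 100% = cells grown without nicotinamide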
#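 System: Modified budding yeast, DeaD strain | Buffer or medium: Restrictive glucose medium | Also added: 1.5 mM nicotinamide | Doses: 10 µM single point, 0.25% DMSO | Schedule: 48 h compound exposure at 30 °C, humidified | Detection: Absorbance at 615 nm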
# Yeast growth inh: chemicals that inhibit yeast BB579 growth in restrictive medium (lifespan-shortening candidates); inhibition, % at 10 µM; 0.51% of 140,000 active; S. cerevisiae BB579 growth, OD615, 48 h;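 active means inhibition above a set limit, 3 SD over the mean compound inhibition, cut at about 44% in these data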
#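 test system = yeast BB579 (DeaD) | buffer or medium = restrictive CSMM-D medium | doses = single compound dose of 10 µM, 0.25% DMSO final | times = 4 h preincubation and 48 h exposure at 30 °C | technique = culture absorbance at 615 nm | benchmarks = amphotericin B 10 µg/mL, positive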
# SDO1 yeast rescue: sdo1-depleted yeast growth rescue; z-score at 10 µM; S. cerevisiae sdo1-depleted JHY4D growth rescue, OD600 30 h; stronger effect = higher value; pdr5 snq2 efflux-pump mutant strain; 0.21% of 140,000 active;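 active means z-score above 3 at both the 24 hr and the 30 hr optical density reads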;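 further: z-score against mean and SD of all compound wells on the same plate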
# RAM efflux-def: RAM network inhibition, efflux-deficient strain; S. cerevisiae efflux-deficient reporter strain, 5-FOA growth OD615, 2 days; shares compounds with RAM inhibit; AID 1305; max inhibition, %; 1,200 tested, under 10 active; call rule not given here;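 further: plate controls were vehicle for no effect and reference inhibitor for full effect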
# * marks the source's active call; other numbers are inactive results; · = no result given. Most compounds without a hit are left out; they make up all but 3.8% or so of the library.
SMILES,Measles CPE,RAM inhibit,Yeast life ext,Yeast growth inh,SDO1 yeast rescue,RAM efflux-def
Cc1cc([N+](=O)[O-])ccc1NCc1ccccc1,29.0,0.5,-10.9,-45.9,-1.78,·
CC(C)(C)OC(=O)COc1cc(O)c2c(=O)cc(-c3ccccc3)oc2c1,17.4,11.6*,1.7,-5.4,0.11,2.1
Cn1c(=O)[nH]c(NC2CCCCC2)c([N+](=O)[O-])c1=O,3.0,-0.8,5.3,0.7,1.23,·
Brc1ccccc1-c1nnc2sc(Cc3ccccc3)nn12,18.2,33.4*,-8.0,-52.2,-1.69,4.2
CCOc1cc(/C=C2\N=C3CCCCCN3C2=O)ccc1O,·,2.0,·,·,·,·
CCCSc1ccc2nc(-c3ccccc3)cn2c1,4.7,0.1,-3.5,-38.6,-0.91,·
CCOC(=O)Cc1c(C)nc2cc(C)nn2c1C,2.5,0.6,·,-17.2,0.82,·
COCCOC(=O)c1c(C)oc2ccc(OC(=O)COc3c(F)c(F)c(F)c(F)c3F)cc12,6.3,16.0*,-5.9,9.8,-0.21,1.8
Cn1cccc1CC(=O)NNC(=S)Nc1ccc(Cl)cc1Cl,28.3,2.3,-3.6,-9.6,0.53,·
O=[N+]([O-])c1cc(Br)cc(/C=N/n2cnnc2)c1O,·,-1.5,·,·,·,·
CCN1C(=O)C(NC(C)=O)c2cc(OC)ccc21 (stereo not given),8.3,0.9,-17.0,-15.6,2.49,·
O=C(c1ccccc1)c1nn(-c2ccccc2)c(=O)cc1C(F)(F)F,2.7,-1.7,45.2,-25.8,-1.86,·
O=C(c1ccccc1)N(Cc1cccnc1)C1(C(=O)Nc2ccccc2)CCCCC1,0.4,16.2*,-1.6,-21.6,-0.72,2.6
COc1ccccc1CCNC(=O)CCSc1nc(-c2ccco2)cc(C(F)(F)F)n1,21.9,6.2,·,-17.6,-0.79,·
O=C(CC1c2ccccc2Oc2ccccc21)N1CCN(c2ccccn2)CC1,5.0,-0.1,33.4,-42.6,-1.75,·
COc1ccc(N(CC(=O)NC(C)C)S(=O)(=O)c2ccc(NC(C)=O)cc2)cc1,9.5,1.1,-5.7,-50.8,0.51,·
COc1ccc(N(CC(=O)NCCSCc2ccco2)S(=O)(=O)c2ccc(C)cc2)cc1,·,14.8*,·,·,·,2.0
CCCCC1S/C(=N/N=C/c2ccc(OC)cc2)N(Cc2ccc(OC)cc2)C1=O (stereo not given),2.6,13.6*,4.6,-11.3,0.46,6.4
COc1ccc(S(=O)(=O)NCCOc2cccc3cccnc23)cc1OC,·,-0.1,·,·,·,·
Cc1ccc(-c2csc(N(CC3CCCO3)C(=O)c3ccco3)n2)cc1 (stereo not given),6.7,13.3*,-4.3,-49.2,0.09,2.9
COc1ccc(S(=O)(=O)N(C)CC(=O)NCc2cccnc2)cc1C,8.9,-0.1,-1.3,-26.5,0.07,·
FC(F)(F)c1cc(-c2ccco2)nc(N2CCN(Cc3ccccc3)CC2)n1,11.8,-0.1,-13.7,-27.0,-1.84,·
CCOCC(=O)Nc1cc(C(=O)Nc2cc(C)cc(C)c2)ccc1Cl,·,5.3,·,·,·,·
O=C(CN(Cc1cccs1)S(=O)(=O)c1ccc(S(=O)(=O)NC2CCCCC2)cc1)Nc1ccccc1,3.0,13.8*,3.2,-37.5,0.12,1.4
O=C(COC(=O)c1ccccc1-c1nc2ccccc2s1)Nc1ccccc1C(F)(F)F,7.2,14.8*,8.7,-9.2,-1.05,2.2
SMILES,Measles CPE,RAM inhibit,Yeast life ext,Yeast growth inh,SDO1 yeast rescue,RAM efflux-def
C=CCn1c(-c2ccccc2[N+](=O)[O-])n[nH]c1=S,·,1.8,·,·,·,·
CC(C)NC(=O)NC(=O)COC(=O)c1ccc([N+](=O)[O-])cc1Cl,·,0.1,·,·,·,·
COc1ccc(-c2ccc(-c3noc(-c4ccccc4C)n3)c(OC)n2)cc1,3.7,16.1*,-4.9,-58.1,-1.22,3.5
Cc1cc(OCc2nnc(SCC(=O)OC3CCCCC3)o2)ccc1Cl,20.2,11.7*,6.7,-39.7,0.24,2.3
CCN(CC)c1nc(SCCOC(=O)Nc2ccccc2)nc(N(CC)CC)n1,14.1,18.0*,·,-41.0,0.27,8.1
COc1ccc(Cn2nnnc2C(C(C)C)N(Cc2ccco2)Cc2cccs2)cc1 (stereo not given),3.4,12.1*,-0.5,-12.6,-0.29,3.6
CCN(CC)S(=O)(=O)c1cccc(-c2nnc(SCC(=O)c3cc(C)n(C)c3C)o2)c1,4.5,3.5,-5.2,-58.5,-0.87,·
